Measurements: ChEMBL document CHEMBL3124861, “Application of ProTide technology to gemcitabine: a successful approach to overcome the key cancer resistance mechanisms leads to a new agent (NUC-1031) in clinical development” (J Med Chem, 2014)
Calls of active or inactive are those of the source. The calls are words filed in the database; no cut-off is given here.

How the values were obtained:
CCRF-CEM = assay: Cytostatic activity against human CEM cells after 72 hrs by coulter counter analysis; assay type: functional, cell-based
Outline: (§1)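 Tumor cell proliferation assay with murine leukemia and human T-lymphoblast cells. IC50 is the concentration that inhibits proliferation by 50%. Values are means of at least two independent experiments.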

L1210 = assay: Cytostatic activity against mouse L1210 cells after 48 hrs by coulter counter analysis; assay type: functional, cell-based; conditions: L1210, 48 h; outline: as §1
MIA PaCa-2 [1] = assay: Cytostatic activity against human MIAPaCa2 cells after 72 hrs by MTS assay; assay type: functional, cell-based; conditions: MIA PaCa-2, 72 h
Outline: (§2)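 Pancreatic carcinoma cell proliferation assay. IC50 is the concentration that inhibits tumor cell proliferation by 50%. Values are means of at least two independent experiments.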

BXPC-3 [2] = assay: Cytostatic activity against human BxPC3 cells after 72 hrs by MTS assay; assay type: functional, cell-based; conditions: BXPC-3, 72 h; outline: as §2
Mus musculus = assay: Toxicity in Balb/c nude mouse xenografted with human BxPC3 cells assessed as change in body weight at 0.19 to 0.076 mmol/kg, ip administered 2 times per week for 2 weeks measured every week during compound treatment; assay type: organism-based, BXPC-3; conditions: in vivo, 336 h
BXPC-3 [3] = assay: Antitumor activity against human BxPC3 cells xenografted in Balb/c nude mouse assessed as tumor growth inhibition at 0.19 mmol/kg, ip administered every week for 3 weeks; assay type: functional, organism-based
MIA PaCa-2 [4] = assay: Antitumor activity against human MIAPaCa2 cells xenografted in Balb/c nude mouse assessed as tumor growth inhibition at 0.076 mmol/kg, ip measured on day 7; assay type: functional, organism-based
MIA PaCa-2 [5] = assay: Antitumor activity against human MIAPaCa2 cells xenografted in Balb/c nude mouse assessed as tumor growth inhibition at 0.19 mmol/kg, ip administered every week for 3 weeks; assay type: functional, organism-based
[6] = Prodrug activation in human BxPC3 cells assessed as formation of dFdCTP after 24 hrs in presence of hENT1 inhibitor NBTI; assay type: cell-based; conditions: bxpc-3, 24 h
Outline: (§3)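 Pancreatic cells were exposed to the agent for 24 h, with or without a dCK inhibitor or the hENT1 inhibitor NBTI. Intracellular dFdCTP was measured by UPLC-MS/MS on a C18 column. Elution used a 10 mM ammonium acetate/acetonitrile gradient at 700 μL/min. Detection was by triple-quadrupole heated electrospray, transition m/z 502.0→159.0 at 37 V collision energy.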

[7] = Prodrug activation in human MIAPaCa2 cells assessed as formation of dFdCTP after 24 hrs in presence of dCK inhibitor 2T2D; assay type: cell-based; conditions: mia paca-2, 24 h; outline: as §3
[8] = Prodrug activation in human BxPC3 cells assessed as formation of dFdCTP after 24 hrs in presence of dCK inhibitor 2T2D; assay type: cell-based; conditions: bxpc-3, 24 h; outline: as §3
[9] = Prodrug activation in human MIAPaCa2 cells assessed as formation of dFdCTP after 24 hrs in presence of hENT1 inhibitor NBTI; assay type: cell-based; conditions: mia paca-2, 24 h; outline: as §3
Cytidine deaminase = Cytidine deaminase (Homo sapiens, UniProt P32320); assay: Drug degradation assessed as recombinant human cytidine deaminase-mediated dFdU formation at 100 uM measured within 2 mins by UV absorption spectroscopic analysis; assay type: ADME
Cytidine deaminase, sequence (P32320 whole entry): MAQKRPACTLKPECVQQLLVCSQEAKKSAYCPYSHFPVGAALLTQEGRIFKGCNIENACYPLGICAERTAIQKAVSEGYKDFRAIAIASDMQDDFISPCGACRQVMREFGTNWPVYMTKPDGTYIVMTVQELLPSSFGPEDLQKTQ
Outline: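 Compound or gemcitabine incubated with cytidine deaminase. UV absorption scanned at 220–350 nm over 30 min. Deamination to dFdU is read as an absorbance shift from 267 to 257 nm.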

[10] = Cytotoxicity against human PANC1 cells assessed as cell viability by MTT assay in presence of hENT1 inhibitor dipyridamole; assay type: functional, cell-based; conditions: PANC-1
Outline: (§4)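 PANC1 pancreatic cancer cells were grown with the test agent, with or without dipyridamole to block hENT1 nucleoside transport. Viable cells were counted by colorimetric MTT assay, and EC50 was taken as the concentration blocking proliferation by 50%.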

[11] = Cytotoxicity against human PANC1 cells assessed as cell viability by MTT assay in absence of hENT1 inhibitor dipyridamole; assay type: functional, cell-based; conditions: PANC-1; outline: as §4
RT-112 = assay: Ratio of EC50 for human RT112 cells in presence of dCK substrate deoxycytidine to EC50 for human RT112 cells in absence of dCK substrate deoxycytidine; assay type: functional
Outline: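 RT112 cells exposed to compound with or without the dCK substrate 2′-deoxycytidine, which competes for dCK activity. Viable cells counted by colorimetric MTT assay. EC50 is the concentration blocking cell proliferation, compared between the two conditions.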

[12] = Cytotoxicity against human RT112 cells assessed as cell viability by MTT assay in presence of dCK substrate deoxycytidine; assay type: functional, cell-based; conditions: RT-112
Outline: (§5)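 RT112 cancer cells were grown with the test agent, with or without 2′-deoxycytidine as a competing dCK substrate to mimic dCK down-regulation. Viable cells were counted by colorimetric MTT assay, and EC50 was taken as the concentration blocking proliferation by 50%.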

[13] = Cytotoxicity against human RT112 cells assessed as cell viability by MTT assay in absence of dCK substrate deoxycytidine; assay type: functional, cell-based; conditions: RT-112; outline: as §5

IC50 (MIA PaCa-2 [1]) | IC50 (BXPC-3 [2]) | Compound | IC50 (CCRF-CEM) | IC50 (L1210) | further results
1410 nM | 360 nM | C[C@H](NP(=O)(OC[C@H]1O[C@@H](n2ccc(N)nc2=O)C(F)(F)[C@@H]1O)Oc1ccccc1)C(=O)OCC(C)(C)C (some centres undefined) | 440 nM | 390 nM | –
1040 nM | 670 nM | Nc1ccn([C@@H]2O[C@H](CO)[C@@H](O)C2(F)F)c(=O)n1 [GEMCITABINE] | 86 nM | – | Activity (Mus musculus): Non-toxic; TGI (BXPC-3 [3]): inactive; TGI (MIA PaCa-2 [4]): Active; TGI (MIA PaCa-2 [5]): Active; Drug metabolism [6]: Not Active; Drug metabolism [7]: Not Active; Drug metabolism [8]: Not Active; Drug metabolism [9]: Not Active; Stability (Cytidine deaminase): Unstable; EC50 [10]: > 2 mM; EC50 [11]: 611 µM; Ratio EC50 (RT-112): 75; EC50 [12]: 105 nM; EC50 [13]: 1.4 nM
– | – | CCCCCOC(=O)[C@H](C)NP(=O)(OC[C@H]1O[C@@H](n2ccc(N)nc2=O)C(F)(F)[C@@H]1O)Oc1cccc2ccccc12 (some centres undefined) | 73 nM | 30 nM | –
– | – | CCCCCOC(=O)[C@H](C)NP(=O)(OC[C@H]1O[C@@H](n2ccc(N)nc2=O)C(F)(F)[C@@H]1O)Oc1ccccc1 (some centres undefined) | 80 nM | 24 nM | –
– | – | C[C@H](NP(=O)(OC[C@H]1O[C@@H](n2ccc(N)nc2=O)C(F)(F)[C@@H]1O)Oc1cccc2ccccc12)C(=O)OC1CCCCC1 (some centres undefined) | 140 nM | 320 nM | –
– | – | CCCCCCOC(=O)[C@H](C)NP(=O)(OC[C@H]1O[C@@H](n2ccc(N)nc2=O)C(F)(F)[C@@H]1O)Oc1cccc2ccccc12 (some centres undefined) | 75 nM | 22 nM | –
